Measurements reported in ChEMBL document CHEMBL4811269, “Design, synthesis and antibacterial evaluation of novel C-11, C-9 or C-2'-substituted 3-O-descladinosyl-3-ketoclarithromycin derivatives” (Bioorg Med Chem Lett, 2021).
Values after ≈ are worked out from the molar mass of the structure shown.

What was measured:
Streptococcus pneumoniae [1] = assay: Antibacterial activity against erythromycin-resistant Streptococcus pneumoniae B1 by broth microdilution method; type: functional
Method in brief: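 MIC by standard NCCLS broth microdilution, reported in µg/mL. The strain expresses the ermB gene. Clarithromycin and azithromycin were run alongside as references.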

Staphylococcus aureus [2] = assay: Antibacterial activity against erythromycin-susceptible Staphylococcus aureus ATCC 25923 by broth microdilution method; type: functional
Method in brief: (§1)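 MIC determined by standard broth microdilution per NCCLS recommendations, read as minimal inhibitory concentration in µg/mL. Standard ATCC strains tested alongside the other panel strains, with clarithromycin and azithromycin as reference agents.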

Streptococcus pyogenes = assay: Antibacterial activity against erythromycin-resistant Streptococcus pyogenes R1 by broth microdilution method; type: functional
Method in brief: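 MIC by standard NCCLS broth microdilution, reported in µg/mL. The strain is a clinically isolated erythromycin-resistant strain. Clarithromycin and azithromycin were run alongside as references.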

Streptococcus pneumoniae [3] = assay: Antibacterial activity against erythromycin-resistant Streptococcus pneumoniae AB11 by broth microdilution method; type: functional
Method in brief: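 MIC by standard NCCLS broth microdilution, reported in µg/mL. The strain expresses the ermB and mefA genes. Clarithromycin and azithromycin were run alongside as references.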

Pseudomonas aeruginosa = assay: Antibacterial activity against penicillin-susceptible Pseudomonas aeruginosa ATCC 27853 by broth microdilution method; type: functional; method in brief: as §1
Bacillus subtilis = assay: Antibacterial activity against penicillin-susceptible Bacillus subtilis ATCC9372 by broth microdilution method; type: functional; method in brief: as §1
Staphylococcus aureus [4] = assay: Antibacterial activity against penicillin-resistant Staphylococcus aureus ATCC 31007 by broth microdilution method; type: functional
Method in brief: (§2)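 MIC by standard NCCLS broth microdilution against resistant S. aureus strains, reported in µg/mL. Clarithromycin and azithromycin were run alongside as references.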

Staphylococcus aureus [5] = assay: Antibacterial activity against methicillin-resistant Staphylococcus aureus ATCC 43300 by broth microdilution method; type: functional; method in brief: as §2
[6] = Chemical stability of the compound in pH 7.4 phosphate solution after 24 hrs by HPLC analysis; type: physicochemical; conditions: buffer, pH 7.4, 24 h
Method in brief: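 Compound held in phosphate solution (pH = 7.4) at 25 °C and monitored by HPLC over 24 h. Stability judged from change in peak area.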

| SMILES | MIC (Streptococcus pneumoniae [1]) [µg/mL] | MIC (Staphylococcus aureus [2]) [µg/mL] | MIC (Streptococcus pyogenes) [µg/mL] | MIC (Streptococcus pneumoniae [3]) [µg/mL] | MIC (Pseudomonas aeruginosa) [µg/mL] | MIC (Bacillus subtilis) [µg/mL] | MIC (Staphylococcus aureus [4]) [µg/mL] | MIC (Staphylococcus aureus [5]) [µg/mL] | Stabilty [6] |
| --- | --- | --- | --- | --- | --- | --- | --- | --- | --- |
| CCCc1ccc(C(=O)O[C@@H]2[C@H](C)CN(C)CCOC(=O)[C@H](C)C(=O)[C@H](C)[C@@H](O[C@@H]3O[C@H](C)C[C@H](N(C)C)[C@H]3OC(=O)c3ccc(CCC)cc3)[C@](C)(OC)C[C@H]2C)cc1 | > 256 | 64 (≈ 76.5 µM) | > 256 | > 256 | > 128 | > 128 | > 256 | > 256 |  |
| CO[C@]1(C)C[C@@H](C)[C@H](OC(=O)c2ccc(Br)cc2)[C@H](C)CN(C)CCOC(=O)[C@H](C)C(=O)[C@H](C)[C@H]1O[C@@H]1O[C@H](C)C[C@H](N(C)C)[C@H]1OC(=O)c1ccc(Br)cc1 | > 256 | 128 (≈ 141 µM) | > 256 | > 256 | > 128 | > 128 | > 256 | > 256 |  |
| CO[C@]1(C)C[C@@H](C)[C@H](OC(=O)c2ccccc2)[C@H](C)CN(C)CCOC(=O)[C@H](C)C(=O)[C@H](C)[C@H]1O[C@@H]1O[C@H](C)C[C@H](N(C)C)[C@H]1OC(=O)c1ccccc1 | > 256 | 128 (≈ 170 µM) | > 256 | > 256 | > 128 | > 128 | > 256 | > 256 | Stable |
| COc1cccc(C(=O)O[C@@H]2[C@H](C)CN(C)CCOC(=O)[C@H](C)C(=O)[C@H](C)[C@@H](O[C@@H]3O[C@H](C)C[C@H](N(C)C)[C@H]3OC(=O)c3cccc(OC)c3)[C@](C)(OC)C[C@H]2C)c1 | > 256 | 128 (≈ 157 µM) | > 256 | > 256 | > 128 | > 128 | > 256 | > 256 |  |
| CO[C@]1(C)C[C@@H](C)[C@H](OC(=O)c2cccc(Br)c2)[C@H](C)CN(C)CCOC(=O)[C@H](C)C(=O)[C@H](C)[C@H]1O[C@@H]1O[C@H](C)C[C@H](N(C)C)[C@H]1OC(=O)c1cccc(Br)c1 | > 256 | 64 (≈ 70.3 µM) | > 256 | > 256 | > 128 | > 128 | > 256 | > 256 |  |
| CO[C@]1(C)C[C@@H](C)[C@H](OC(=O)c2cc(Cl)cc(Cl)c2)[C@H](C)CN(C)CCOC(=O)[C@H](C)C(=O)[C@H](C)[C@H]1O[C@@H]1O[C@H](C)C[C@H](N(C)C)[C@H]1OC(=O)c1cc(Cl)cc(Cl)c1 | > 256 | 128 (≈ 144 µM) | > 256 | > 256 | > 128 | > 128 | > 256 | > 256 |  |
| CO[C@]1(C)C[C@@H](C)[C@H](OC(=O)c2cccc([N+](=O)[O-])c2)[C@H](C)CN(C)CCOC(=O)[C@H](C)C(=O)[C@H](C)[C@H]1O[C@@H]1O[C@H](C)C[C@H](N(C)C)[C@H]1OC(=O)c1cccc([N+](=O)[O-])c1 | > 256 | 128 (≈ 152 µM) | > 256 | > 256 | > 128 | > 128 | > 256 | > 256 |  |
| CO[C@]1(C)C[C@@H](C)[C@H](OC(=O)c2ccc(C(F)(F)F)cc2)[C@H](C)CN(C)CCOC(=O)[C@H](C)C(=O)[C@H](C)[C@H]1O[C@@H]1O[C@H](C)C[C@H](N(C)C)[C@H]1OC(=O)c1ccc(C(F)(F)F)cc1 | > 256 | 64 (≈ 72 µM) | > 256 | > 256 | > 128 | > 128 | > 256 | > 256 |  |
| CO[C@]1(C)C[C@@H](C)[C@H](OC(=O)c2cccc(C)c2)[C@H](C)CN(C)CCOC(=O)[C@H](C)C(=O)[C@H](C)[C@H]1O[C@@H]1O[C@H](C)C[C@H](N(C)C)[C@H]1OC(=O)c1cccc(C)c1 | > 256 | 128 (≈ 164 µM) | > 256 | > 256 | > 128 | > 128 | > 256 | > 256 |  |
| CO[C@]1(C)C[C@@H](C)[C@H](OC(=O)c2ccc(F)cc2)[C@H](C)CN(C)CCOC(=O)[C@H](C)C(=O)[C@H](C)[C@H]1O[C@@H]1O[C@H](C)C[C@H](N(C)C)[C@H]1OC(=O)c1ccc(F)cc1 | > 256 | 128 (≈ 162 µM) | > 256 | > 256 | > 128 | > 128 | > 256 | > 256 |  |
| CO[C@]1(C)C[C@@H](C)[C@H](OC(=O)c2cccc(C(F)(F)F)c2)[C@H](C)CN(C)CCOC(=O)[C@H](C)C(=O)[C@H](C)[C@H]1O[C@@H]1O[C@H](C)C[C@H](N(C)C)[C@H]1OC(=O)c1cccc(C(F)(F)F)c1 | > 256 | 128 (≈ 144 µM) | > 256 | > 256 | > 128 | > 128 | > 256 | > 256 | Stable |
| COc1ccc(C(=O)O[C@@H]2[C@H](C)CN(C)CCOC(=O)[C@H](C)C(=O)[C@H](C)[C@@H](O[C@@H]3O[C@H](C)C[C@H](N(C)C)[C@H]3OC(=O)c3ccc(OC)cc3)[C@](C)(OC)C[C@H]2C)cc1 | > 256 | 64 (≈ 78.7 µM) | > 256 | > 256 | > 128 | > 128 | > 256 | > 256 |  |
| CO[C@]1(C)C[C@@H](C)[C@H](OC(=O)c2ccc([N+](=O)[O-])cc2)[C@H](C)CN(C)CCOC(=O)[C@H](C)C(=O)[C@H](C)[C@H]1O[C@@H]1O[C@H](C)C[C@H](N(C)C)[C@H]1OC(=O)c1ccc([N+](=O)[O-])cc1 | > 256 | 64 (≈ 75.9 µM) | > 256 | > 256 | > 128 | > 128 | > 256 | > 256 |  |
| CCOc1ccc(C(=O)O[C@@H]2[C@H](C)CN(C)CCOC(=O)[C@H](C)C(=O)[C@H](C)[C@@H](O[C@@H]3O[C@H](C)C[C@H](N(C)C)[C@H]3OC(=O)c3ccc(OCC)cc3)[C@](C)(OC)C[C@H]2C)cc1 | > 256 | 128 (≈ 152 µM) | > 256 | > 256 | > 128 | > 128 | > 256 | > 256 |  |
| CO[C@]1(C)C[C@@H](C)[C@H](OC(=O)c2ccccc2Br)[C@H](C)CN(C)CCOC(=O)[C@H](C)C(=O)[C@H](C)[C@H]1O[C@@H]1O[C@H](C)C[C@H](N(C)C)[C@H]1OC(=O)c1ccccc1Br | > 256 | 128 (≈ 141 µM) | > 256 | > 256 | > 128 | > 128 | > 256 | > 256 |  |
| CO[C@]1(C)C[C@@H](C)[C@H](OC(=O)c2cccc(F)c2)[C@H](C)CN(C)CCOC(=O)[C@H](C)C(=O)[C@H](C)[C@H]1O[C@@H]1O[C@H](C)C[C@H](N(C)C)[C@H]1OC(=O)c1cccc(F)c1 | > 256 | 128 (≈ 162 µM) | > 256 | > 256 | > 128 | > 128 | > 256 | > 256 |  |
| CCc1ccc(C(=O)O[C@@H]2[C@H](C)CN(C)CCOC(=O)[C@H](C)C(=O)[C@H](C)[C@@H](O[C@@H]3O[C@H](C)C[C@H](N(C)C)[C@H]3OC(=O)c3ccc(CC)cc3)[C@](C)(OC)C[C@H]2C)cc1 | > 256 | 64 (≈ 79.1 µM) | > 256 | > 256 | > 128 | > 128 | > 256 | > 256 |  |
| CO[C@]1(C)C[C@@H](C)[C@H](OC(=O)c2cccc(Cl)c2)[C@H](C)CN(C)CCOC(=O)[C@H](C)C(=O)[C@H](C)[C@H]1O[C@@H]1O[C@H](C)C[C@H](N(C)C)[C@H]1OC(=O)c1cccc(Cl)c1 | > 256 | 64 (≈ 77.9 µM) | > 256 | > 256 | > 128 | > 128 | > 256 | > 256 |  |
| CC[C@H]1OC(=O)[C@H](C)[C@@H](O[C@H]2C[C@@](C)(OC)[C@@H](O)[C@H](C)O2)[C@H](C)[C@@H](O[C@@H]2O[C@H](C)C[C@H](N(C)C)[C@H]2O)[C@](C)(O)C[C@@H](C)CN(C)[C@H](C)[C@@H](O)[C@]1(C)O [AZITHROMYCIN] | > 256 | ≤ 0.25 | 256 (≈ 342 µM) | 128 (≈ 171 µM) | 32 (≈ 42.7 µM) | ≤ 0.25 | > 256 | > 256 |  |
| CC[C@H]1OC(=O)[C@H](C)[C@@H](O[C@H]2C[C@@](C)(OC)[C@@H](O)[C@H](C)O2)[C@H](C)[C@@H](O[C@@H]2O[C@H](C)C[C@H](N(C)C)[C@H]2O)[C@](C)(OC)C[C@@H](C)C(=O)[C@H](C)[C@@H](O)[C@]1(C)O [CLARITHROMYCIN] | > 256 | ≤ 0.25 | 256 (≈ 342 µM) | 256 (≈ 342 µM) | 16 (≈ 21.4 µM) | ≤ 0.25 | > 256 | > 256 |  |
